Source: PubChem
Rows were chosen to be rich in hits. Some 3.1% of all compounds tested hit in one or more screens of this group.
Apaf1 inhib = human Apaf-1 inhibition. O14727. inhibition, % at 20 µM. reconstituted apoptosome caspase-3 activity, DEVD-Rh110 fluorescence. AID 489030. 330,000 tested, 0.71% active; active means inhibition of at least 40% at 20 µM;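 further: plate controls were DMSO wells for no effect and DEVD-CHO caspase inhibitor wells for full effect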
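System: Apoptosome proteins | Medium: Hepes pH 7.5 with detergent and BSA | Also added: Cytochrome c trigger plus (Z-DEVD)2-Rh110 caspase-3 substrate | Incubation: 30 min compound preincubation, 50 min activation, room temperature | Detection: Rhodamine 110 fluorescence at Ex 480/Em 540 nm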
PAFAH2 inh = inhibitors of human PAFAH2; Q99487; recombinant PAFAH2, FP-rhodamine activity probe, fluorescence polarization; inhibition, % at 3.39 µM; 340,000 tested, 0.99% active;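 active means inhibition above the mean over all tested compounds plus 3 SD, cut at about 30% in these data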;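 further: inhibitors block probe labeling of enzyme so polarization drops; 0% = enzyme with DMSO and 100% = wells lacking PAFAH2 protein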
pPAFAH inh = inhibitors of human plasma PAF acetylhydrolase (pPAFAH) | AID 463082 | inhibition, % at 3.39 µM | Q13093 | recombinant pPAFAH, FP-rhodamine probe fluorescence polarization | 330,000 tested, 1.5% active;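 active means inhibition above the mean inhibition across the screen plus 3 SD, cut at about 25% in these data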;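 further: inhibitors block binding of the rhodamine activity-based probe so polarization drops; 0% = enzyme with DMSO and 100% = wells lacking pPAFAH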
PAFAH1B2 FP inh = PAFAH1B2 (human) inhibition. recombinant PAFAH1B2, FP-rhodamine activity probe, fluorescence polarization. inhibition, % at 3.39 µM. 340,000 tested, 1.2% active. AID 492953;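 active means inhibition above the mean of all tested compounds plus 3 SD, cut at about 24% in these data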;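 further: 0% = enzyme with DMSO and 100% = wells lacking PAFAH1B2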
PAFAH1B3 FP inh = inhibitors of human PAFAH1B3; recombinant PAFAH1B3, FP-rhodamine probe, fluorescence polarization; inhibition, % at 3.39 µM; 340,000 tested, 0.28% active; AID 492972;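 active means inhibition above the screen-wide average of all tested compounds plus 3 SD, cut at about 25% in these data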;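 further: 0% = enzyme with DMSO only and 100% = wells lacking PAFAH1B3 protein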
PAFAH2 FP conf = confirmation of human PAFAH2 inhibitors | shares compounds with PAFAH2 inh | recombinant PAFAH2, FP-rhodamine activity probe, fluorescence polarization | inhibition, % at 3.39 µM | 2,300 tested, 65% active;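 active means mean inhibition over three repeats above a set limit taken from the earlier primary screen, cut at about 30% in these data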;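 further: inhibitor blocks binding of rhodamine activity probe so polarization falls; 0% = enzyme with DMSO and 100% = wells lacking PAFAH2 protein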
Numbers without * were called inactive; nt = no result given.

SMILES	Apaf1 inhib	PAFAH2 inh	pPAFAH inh	PAFAH1B2 FP inh	PAFAH1B3 FP inh	PAFAH2 FP conf
O=C(O)C(Cc1ccccc1)N1C(=O)c2c(Cl)c(Cl)c(Cl)c(Cl)c2C1=O (stereo not drawn)	5.1	31.7*	0.3	6.5	-3.0	25.9
C=CCSC1=N/C(=C\c2ccc3c(c2)OCO3)C(=O)S1	0.1	32.0*	9.1	-2.0	9.5	30.7*
NC(=O)Nc1ccc(C(=O)OCC(=O)N2CCc3ccccc3C2)cc1	1.2	53.7*	-2.2	-0.1	-4.6	47.5*
O=C(COC(=O)c1ccc(F)cc1F)Nc1cc(S(=O)(=O)N2CCOCC2)ccc1Cl	-3.9	34.4*	nt	3.1	10.8	20.5
COc1cc(C(=O)Nc2ccc(C)c(S(=O)(=O)N(C)C)c2)ccc1OCC(=O)N1CCOCC1	-6.5	-4.2	3.4	0.1	-5.5	nt
Cc1nc(C)c(C(=O)OCC(=O)NCCc2ccc(S(N)(=O)=O)cc2)s1	-11.0	8.6	0.7	0.8	9.4	nt
Cc1ccc(NC(=O)COC(=O)c2ccc(OC(F)F)cc2)cc1S(=O)(=O)N1CCCCC1	nt	51.4*	nt	-2.3	-0.7	42.2*
O=C(COC(=O)/C=C/c1cccc(Cl)c1)NC1CC1	-13.5	31.5*	2.4	0.9	0.6	18.8
Cc1ccc(Cl)cc1NC(=O)c1cc(S(=O)(=O)N2CCOCC2)cn1C	10.0	2.1	-1.3	2.6	1.7	nt
NS(=O)(=O)c1cccc(NC(=O)COC(=O)Cc2ccc(S(=O)(=O)N3CCOCC3)s2)c1	nt	-0.4	nt	3.3	5.5	nt
COC(OC)C1(CCc2ccccc2)NC(=O)NC1=O (stereo not drawn)	nt	5.5	nt	2.7	7.3	nt
COCCn1c(=O)[nH]c2cc(C(=O)N3CCN(c4cccc(C)c4C)CC3)ccc2c1=O	19.9	-6.3	2.8	-2.3	-3.7	nt
CC(C)CC(=O)Nc1cccc(-c2cn3ccsc3n2)c1	-5.3	4.6	-2.4	-1.6	-1.8	nt
O=C(NNC(=O)c1cccnc1Cl)c1ccc(F)cc1	4.4	0.4	-12.9	3.4	9.2	nt
CC(C)(C)N(Cc1ccccc1)C(=O)CSc1nc2ccccc2c(=O)[nH]1	2.5	-9.5	-0.2	8.9	2.5	nt
O=C(COC(=O)c1ccc(F)cc1)NCCc1ccc(F)cc1	1.7	36.2*	9.9	1.7	0.7	17.0
O=C1c2ccccc2C(=O)c2c1cccc2N(CCO)CCO	8.3	-2.4	2.4	4.3	4.7	nt
CCCC(=O)OC1CCS(=O)(=O)c2sccc21 (stereo not drawn)	-5.6	7.0	6.8	-2.7	1.6	nt
O=C(NCCNC(=O)c1ccc(Br)o1)c1cccnc1	-8.3	-0.2	-0.4	1.9	-0.6	nt
Cc1ccc(CN2CCC(n3nccc3NC(=O)CCOc3ccccc3)CC2)o1	5.0	3.9	-0.2	1.6	3.5	nt
CC(=O)Nc1ccc(NC(=O)COC(=O)c2ccco2)cc1	-7.3	3.2	2.3	-2.8	7.3	nt
Cn1cnnc1SCC(=O)Nc1sc2c(c1C(N)=O)CCC2	-10.0	37.8*	34.4*	13.8	21.8	11.9
Cc1c(Cl)cccc1NC(=O)COC(=O)C12CC3CC(CC(O)(C3)C1)C2	-1.2	43.1*	-2.1	-1.4	3.8	15.6
COc1ccc(/C=C/C(=O)OCC(=O)N2CCCC2)c(OC)c1	-40.5	16.1	5.0	0.8	-2.5	nt
COc1ccc(C(=O)OCC(=O)Nc2ccc3c(c2)OCO3)cc1S(=O)(=O)N1CCOCC1	-3.7	81.6*	nt	2.5	3.5	82.2*
SMILES	Apaf1 inhib	PAFAH2 inh	pPAFAH inh	PAFAH1B2 FP inh	PAFAH1B3 FP inh	PAFAH2 FP conf
CC(c1ccco1)N(C(=O)c1ccccc1NS(=O)(=O)c1cc([N+](=O)[O-])ccc1Cl)c1ccccn1 (stereo not drawn)	11.7	62.8*	7.1	1.4	-1.5	71.4*
O=C(NCCc1ccc(C(F)(F)F)cc1)C1CCC(=O)N(CCCc2ccccc2)C1 (stereo not drawn)	27.3	53.0*	11.6	10.8	0.9	53.4*
COC/C=C/C1=CC2=CC(=O)C(C)(OC(=O)c3cnc4ccccc4n3)C(=O)C2=CN1CCCCO (stereo not drawn)	32.4	7.6	6.9	-4.9	1.9	nt
O=C1N/C(=N/O)S/C1=C/c1cccc([N+](=O)[O-])c1	5.8	10.5	1.1	4.7	5.5	nt
COc1cccc(NC(=O)COC(=O)C2CC2)c1	-13.7	68.9*	0.6	4.3	7.6	56.9*
CCOC(=O)N1CCC(N2C(=O)c3ccc(C(=O)Nc4ccc(OC)cc4)cc3C2=O)CC1	-17.5	-1.2	3.1	1.6	-0.4	nt
O=C(COC(=O)c1cccs1)NCCc1ccc(F)cc1	1.3	55.3*	nt	0.7	-0.8	49.0*
COc1ccccc1C(=O)OCC(=O)NC12CC3CC(CC(C3)C1)C2	4.1	73.9*	nt	2.1	8.7	81.6*
CCN1C(=O)N(C)C(N(O)C(=O)NC)C1(C)C (stereo not drawn)	-0.8	55.7*	-1.4	3.4	7.2	-4.5
N/C(=N\OC(=O)c1ccc2c(c1)OCO2)c1cccc(Br)c1	12.4	54.7*	0.2	-0.7	1.9	49.2*
